Converted amounts (≈) assume the structure as drawn.
test system: Mycobacterium tuberculosis; assay: Antituberculosis activity against multidrug-resistant Mycobacterium tuberculosis isolate Spec. 192 by twofold serial dilution method; assay type: functional
Method in brief: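 Classical two-fold test-tube serial dilution in Youmans' modified Proskauer–Beck liquid medium with 10% bovine serum. Inocula from 14-day cultures. Compounds in ethylene glycol, 10 mg/mL stock, geometric dilutions in medium; 3.1, 6.2, 12.5, 25, 50 and 100 µg/mL evaluated. Incubation at 37 °C. MIC = lowest concentration inhibiting growth relative to a compound-free tube. INH, PZA and RMP served as reference drugs.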

SMILES	MIC
O=[N+]([O-])c1cc(Cl)cc2[nH]c(CCC3CCCCC3)nc12	12.5 µg/mL (≈ 40.6 µM)
c1cnc2[nH]c(CCC3CCCCC3)nc2c1	50 µg/mL (≈ 218 µM)
Brc1cnc2[nH]c(CCC3CCCCC3)nc2c1	6.2 µg/mL (≈ 20.1 µM)
O=C(CCC1CCCCC1)NN=C1SCCS1	100 µg/mL (≈ 367 µM)
S=c1[nH]nc(CCC2CCCCC2)n1-c1ccc(Cl)cc1	100 µg/mL (≈ 311 µM)
CSC(=S)NNC(=O)CCC1CCCCC1	50 µg/mL (≈ 192 µM)
C=CCn1c(CCC2CCCCC2)n[nH]c1=S	50 µg/mL (≈ 199 µM)
c1ccc2c(c1)ccc1nc(CCC3CCCCC3)[nH]c12	1.5 µg/mL (≈ 5.39 µM)
c1ccc2nc3cc4[nH]c(CCC5CCCCC5)nc4cc3nc2c1	1.5 µg/mL (≈ 4.54 µM)
S=c1[nH]nc(CCC2CCCCC2)o1	25 µg/mL (≈ 118 µM)
S=c1[nH]nc(CCC2CCCCC2)[nH]1	50 µg/mL (≈ 237 µM)
CNC(=S)NNC(=O)CCC1CCCCC1	100 µg/mL (≈ 411 µM)
C=CCNC(=S)NNC(=O)CCC1CCCCC1	100 µg/mL (≈ 371 µM)
O=C(CCC1CCCCC1)NNC(=S)NC1CCCCC1	100 µg/mL (≈ 321 µM)
O=C(CCC1CCCCC1)NNC(=S)Nc1ccc(Cl)cc1	50 µg/mL (≈ 147 µM)
Cn1c(CCC2CCCCC2)n[nH]c1=S	100 µg/mL (≈ 444 µM)
S=c1[nH]nc(CCC2CCCCC2)n1C1CCCCC1	100 µg/mL (≈ 341 µM)
CSC(=NNC(=O)CCC1CCCCC1)SC	50 µg/mL (≈ 182 µM)
CC1(C)CNc2nnc(CCC3CCCCC3)n2C1	100 µg/mL (≈ 381 µM)
Cl.Cl.c1cc2nc(CCC3CCCCC3)[nH]c2cn1	25 µg/mL
NNC(=O)c1ccncc1 [ISONIAZID]	0.5 µg/mL (≈ 3.65 µM)
NC(=O)c1cnccn1 [PYRAZINAMIDE]	25 µg/mL (≈ 203 µM)
CO[C@H]1/C=C/O[C@@]2(C)Oc3c(C)c(O)c4c(O)c(c(/C=N/N5CCN(C)CC5)c(O)c4c3C2=O)NC(=O)/C(C)=C\C=C\[C@H](C)[C@H](O)[C@@H](C)[C@@H](O)[C@@H](C)[C@H](OC(C)=O)[C@@H]1C [RIFAMPIN]	1.2 µg/mL (≈ 1.46 µM)

From ChEMBL document CHEMBL1926666, “Synthesis of novel 3-cyclohexylpropanoic acid-derived nitrogen heterocyclic compounds and their evaluation for tuberculostatic activity” (Bioorg Med Chem, 2012)
